From ChEMBL document CHEMBL3864151, “Discovery of imidazopyridazines as potent Pim-1/2 kinase inhibitors” (Bioorg Med Chem Lett, 2016)
In brackets after ≈: the same amount, converted by molar mass. Activity calls are given as the source filed them. No cut-off for these calls is given here.

Key:
[1] = Clearance in Sprague-Dawley rat at 2 mg/kg, iv; format: ADME, organism-based; settings: in vivo
In short: (§1)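 Male Sprague Dawley rats, 3 animals per dosing route, mean values. iv dose 2 mg/kg as a solution in DMSO; po dose 5 mg/kg in 1% Tween 80, 2% HPMC, 97% water/methanesulfonic acid pH 2.2.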

[2] = Volume of distribution at steady state in Sprague-Dawley rat at 2 mg/kg, iv; format: ADME, organism-based; settings: in vivo, read-out: Vdss; in short: as §1
[3] = Mean residence time in Sprague-Dawley rat at 2 mg/kg, iv; format: ADME, organism-based; settings: in vivo; in short: as §1
[4] = AUC (0 to infinity) in Sprague-Dawley rat at 5 mg/kg, po; format: ADME, organism-based; parameters: dose 5 mg/kg, route oral, time infinity; settings: in vivo; in short: as §1
[5] = Oral bioavailability in Sprague-Dawley rat at 5 mg/kg; format: ADME, organism-based; settings: in vivo; in short: as §1
[6] = Clearance in Sprague-Dawley rat at 2 mg/kg, iv relative to liver blood flow; format: ADME, organism-based; settings: in vivo; in short: as §1
[7] = Aqueous solubility in 0.01N HCl after 48 to 72 hrs by HPLC analysis; format: physicochemical
In short: (§2)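 Aqueous solubility determined in 0.01N HCl, PBS (pH 7.4) and FaSIF (pH 6.8).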

[8] = Aqueous solubility in pH 7.4 PBS after 48 to 72 hrs by HPLC analysis; format: physicochemical; in short: as §2
[9] = target: Casein kinase II subunit alpha (Homo sapiens) (UniProt P68400); assay: Competitive binding affinity to full length wild type human CSNK2A1 expressed in mammalian expression system at 10 uM by kinomescan method relative to control
In short: (§3)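 DiscoveRX scanMAX kinase panel of protein and lipid kinases and common mutants; competitive binding of compound at 10 µM expressed as percentage of control (POC).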

[10] = target: Casein kinase II subunit alpha' (Homo sapiens) (UniProt P19784); assay: Competitive binding affinity to full length wild type human CSNK2A2 expressed in mammalian expression system at 10 uM by kinomescan method relative to control; in short: as §3
[11] = species: Homo sapiens; assay: Competitive binding affinity to wild type human DYRK at 10 uM by kinomescan method relative to control; in short: as §3
[12] = target: Mitogen-activated protein kinase 15 (Homo sapiens) (UniProt Q8TD08); assay: Competitive binding affinity to partial length wild type human ERK8 expressed in bacterial expression system at 10 uM by kinomescan method relative to control; in short: as §3
[13] = test system: Receptor-type tyrosine-protein kinase FLT3 (Homo sapiens), P36888 [D835Y]; assay: Competitive binding affinity to partial length […] human FLT3 D835Y expressed in bacterial expression system at 10 uM by kinomescan method relative to control
In short: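 Single-concentration (10 µM) screen in the scanMAX competition-binding panel of protein and lipid kinases and their common mutants. Binding is expressed as percentage of control (POC).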

[14] = target: Glycogen synthase kinase-3 alpha (Homo sapiens) (UniProt P49840); assay: Competitive binding affinity to full length wild type human GSK3A expressed in bacterial expression system at 10 uM by kinomescan method relative to control; in short: as §3
[15] = target: Homeodomain-interacting protein kinase 1 (Homo sapiens) (UniProt Q86Z02); assay: Competitive binding affinity to partial length wild type human HIPK1 expressed in mammalian expression system at 10 uM by kinomescan method relative to control; in short: as §3
[16] = target: Homeodomain-interacting protein kinase 2 (Homo sapiens) (UniProt Q9H2X6); assay: Competitive binding affinity to partial length wild type human HIPK2 expressed in mammalian expression system at 10 uM by kinomescan method relative to control; in short: as §3
[17] = target: Homeodomain-interacting protein kinase 3 (Homo sapiens) (UniProt Q9H422); assay: Competitive binding affinity to partial length wild type human HIPK3 expressed in mammalian expression system at 10 uM by kinomescan method relative to control; in short: as §3
[18] = target: Mitogen-activated protein kinase 13 (Homo sapiens) (UniProt O15264); assay: Competitive binding affinity to full length wild type human p38delta expressed in bacterial expression system at 10 uM by kinomescan method relative to control; in short: as §3
[19] = target: Phosphatidylinositol 4-phosphate 5-kinase type-1 gamma (Homo sapiens) (UniProt O60331); assay: Competitive binding affinity to partial length wild type human PIP5K1C expressed in mammalian expression system at 10 uM by kinomescan method relative to control; in short: as §3
[20] = target: Serine/threonine-protein kinase TAO1 (Homo sapiens) (UniProt Q7L7X3); assay: Competitive binding affinity to partial length wild type human TAOK1 expressed in mammalian expression system at 10 uM by kinomescan method relative to control; in short: as §3
[21] = target: Serine/threonine-protein kinase TAO3 (Homo sapiens) (UniProt Q9H2K8); assay: Competitive binding affinity to partial length wild type human TAOK3 expressed in mammalian expression system at 10 uM by kinomescan method relative to control; in short: as §3
[22] = target: Serine/threonine-protein kinase VRK2 (Homo sapiens) (UniProt Q86Y07); assay: Competitive binding affinity to partial length wild type human VRK2 expressed in mammalian expression system at 10 uM by kinomescan method relative to control; in short: as §3
[23] = Antiproliferative activity against human MOLP8 cells after 72 hrs by CellTiter-Glo assay; format: functional, cell-based; settings: MOLP-8, 72 h
[24] = Antiproliferative activity against human KMS28BM cells after 72 hrs by CellTiter-Glo assay; format: functional, cell-based; settings: KMS-28BM
[25] = Antiproliferative activity against human KMS11 cells after 72 hrs by CellTiter-Glo assay; format: functional, cell-based; settings: KMS-11, 72 h
[26] = Antiproliferative activity against human KARPAS620 cells after 72 hrs by CellTiter-Glo assay; format: functional, cell-based; settings: Karpas-620, 72 h
[27] = Antiproliferative activity against human KMS-12-BM cells after 72 hrs by CellTiter-Glo assay; format: functional, cell-based
[28] = Antiproliferative activity against human SKMM-2 cells after 72 hrs by CellTiter-Glo assay; format: functional, cell-based; settings: SK-MM-2, 72 h
[29] = Antiproliferative activity against human MOLP2 cells after 72 hrs by CellTiter-Glo assay; format: functional, cell-based; settings: MOLP-2, 72 h
[30] = Antiproliferative activity against human NCI-H929 cells after 72 hrs by CellTiter-Glo assay; format: functional, cell-based; settings: NCI-H929, 72 h
[31] = Antiproliferative activity against human MM1S cells after 72 hrs by CellTiter-Glo assay; format: functional, cell-based; settings: MM1.S
[32] = Antiproliferative activity against human MM1R cells after 72 hrs by CellTiter-Glo assay; format: functional, cell-based; settings: MM.1R
[33] = Antiproliferative activity against human RPMI8226 cells after 72 hrs by CellTiter-Glo assay; format: functional, cell-based; settings: RPMI-8226, 72 h
[34] = Antiproliferative activity against PTEN-deficient human OPM2 cells after 72 hrs by CellTiter-Glo assay; format: functional, cell-based; settings: OPM-2, 72 h
[35] = Inhibition of Pim signaling in human KMS-12-BM cells assessed as upregulation of Pim1 expression at […] after 4 to 72 hrs by Western blot method; format: cell-based
[36] = Inhibition of Pim signaling in human KMS-12-BM cells assessed as upregulation of Pim2 expression at […] after 4 to 72 hrs by Western blot method; format: cell-based
[37] = Effect on total BAD levels in human KMS-12-BM cells at […] after 4 to 72 hrs by Western blot method; format: ADME, cell-based
[38] = test system: MDR1; assay: Permeability in rat LLC-PK1 cells expressing MDR1

With `C[C@@H]1C[C@H](N)CN(c2ccncc2Nc2ncc3ccc(-c4c(F)cccc4F)nn23)C1` the CL [1] was 23.3 mL/min/kg, the Vd [2] was 7.3 L/kg and the MRT [3] was 4.3 h. It also gave an AUC [4] of 3.5 µM·h, an F [5] of 17% and a CL [6] of 40%. For the same compound, the solubility [7] was 200 µg/mL (≈ 459 µM), the solubility [8] was 180 µg/mL (≈ 413 µM) and the Activity [9] was 4.2%. It also gave an Activity [10] of 2%, an Activity [11] of 3.4% and an Activity [12] of 0.65%. The Activity [13] was 6.1%, the Activity [14] was 1.4% and the Activity [15] was 7%. For the same compound, the Activity [16] was 1.8%, the Activity [17] was 1.2% and the Activity [18] was 8.4%. The Activity [19] was 7%, the Activity [20] was 0.6% and the Activity [21] was 0.4%. It also gave an Activity [22] of 9.2%, an IC50 [23] of 58 nM and an IC50 [24] of 86 nM. The IC50 [25] was 100 nM, the IC50 [26] was 162 nM and the IC50 [27] was 216 nM. It also gave an IC50 [28] of 228 nM, an IC50 [29] of 332 nM and an IC50 [30] of 337 nM. The IC50 [31] was 361 nM, the IC50 [32] was 457 nM and the IC50 [33] was 569 nM. The IC50 [34] was 4380 nM, the Activity [35] was “Active” and the Activity [36] was “Active”. The Activity [37] was “Non-Toxic” and the Papp [38] was 4.5 ×10⁻⁶ cm/s.
